Assays:
[1] = target: T1, Multidrug efflux pump subunit AcrB (Escherichia coli (strain K12)) (UniProt P31224); assay: Inhibition of AcrB in Escherichia coli BW25113 assessed as potentiation of tetraphenylphosphonium induced antibacterial activity by measuring tetraphenylphosphonium MIC at 32 ug/ml measured after 18 hrs by checkerboard titration method (reference value: 1024 ug/ml); conditions: dose 32.0 µg/ml
T1 sequence (whole entry): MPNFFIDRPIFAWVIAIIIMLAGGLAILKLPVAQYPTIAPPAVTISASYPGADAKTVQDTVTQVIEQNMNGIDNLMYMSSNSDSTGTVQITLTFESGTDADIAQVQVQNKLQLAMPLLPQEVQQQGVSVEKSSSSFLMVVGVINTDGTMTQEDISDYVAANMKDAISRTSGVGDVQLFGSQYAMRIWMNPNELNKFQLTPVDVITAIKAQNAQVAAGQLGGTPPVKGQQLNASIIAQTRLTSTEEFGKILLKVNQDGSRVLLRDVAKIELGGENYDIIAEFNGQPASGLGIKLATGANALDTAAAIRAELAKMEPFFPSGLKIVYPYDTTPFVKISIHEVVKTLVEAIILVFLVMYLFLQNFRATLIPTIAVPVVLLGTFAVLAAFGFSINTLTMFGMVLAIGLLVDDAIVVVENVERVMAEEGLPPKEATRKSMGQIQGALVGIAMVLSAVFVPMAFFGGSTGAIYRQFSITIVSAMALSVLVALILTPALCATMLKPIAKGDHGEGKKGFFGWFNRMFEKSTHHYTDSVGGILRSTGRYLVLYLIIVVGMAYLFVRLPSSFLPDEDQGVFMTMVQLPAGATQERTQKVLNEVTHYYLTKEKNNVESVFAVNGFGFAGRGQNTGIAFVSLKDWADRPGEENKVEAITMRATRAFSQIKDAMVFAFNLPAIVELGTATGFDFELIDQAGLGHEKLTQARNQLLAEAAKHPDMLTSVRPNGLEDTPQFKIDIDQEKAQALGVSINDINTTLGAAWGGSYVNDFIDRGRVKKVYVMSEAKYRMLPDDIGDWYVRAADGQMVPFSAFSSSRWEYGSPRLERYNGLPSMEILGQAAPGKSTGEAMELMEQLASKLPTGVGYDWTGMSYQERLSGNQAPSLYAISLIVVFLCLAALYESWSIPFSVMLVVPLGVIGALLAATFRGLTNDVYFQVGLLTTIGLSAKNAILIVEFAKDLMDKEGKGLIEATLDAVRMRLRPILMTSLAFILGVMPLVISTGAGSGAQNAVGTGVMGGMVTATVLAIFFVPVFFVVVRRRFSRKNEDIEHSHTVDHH

[2] = target: T1, Multidrug efflux pump subunit AcrB (Escherichia coli (strain K12)); assay: Inhibition of AcrB in Escherichia coli BW25113 assessed as potentiation of erythromycin induced antibacterial activity by measuring erythromycin MIC at 32 ug/ml measured after 18 hrs by checkerboard titration method (reference value: 64 ug/ml); conditions: dose 32.0 µg/ml
[3] = target: T1, Multidrug efflux pump subunit AcrB (Escherichia coli (strain K12)); assay: Inhibition of AcrB in Escherichia coli BW25113 assessed as potentiation of rifampicin induced antibacterial activity by measuring rifampicin MIC at 64 ug/ml measured after 18 hrs by checkerboard titration method (reference value: 16 ug/ml); conditions: dose 64.0 µg/ml
[4] = target: T1, Multidrug efflux pump subunit AcrB (Escherichia coli (strain K12)); assay: Inhibition of AcrB in Escherichia coli BW25113 assessed as potentiation of chloramphenicol induced antibacterial activity by measuring chloramphenicol MIC at 16 ug/ml measured after 18 hrs by checkerboard titration method (reference value: 8 ug/ml); conditions: dose 16.0 µg/ml
[5] = target: T1, Multidrug efflux pump subunit AcrB (Escherichia coli (strain K12)); assay: Inhibition of AcrB in Escherichia coli BW25113 assessed as potentiation of tetraphenylphosphonium induced antibacterial activity by measuring tetraphenylphosphonium MIC at 64 ug/ml measured after 18 hrs by checkerboard titration method (reference value: 1024 ug/ml); conditions: dose 64.0 µg/ml
[6] = target: T1, Multidrug efflux pump subunit AcrB (Escherichia coli (strain K12)); assay: Inhibition of AcrB in Escherichia coli BW25113 assessed as potentiation of tetraphenylphosphonium induced antibacterial activity by measuring tetraphenylphosphonium MIC at 16 ug/ml measured after 18 hrs by checkerboard titration method (reference value: 1024 ug/ml); conditions: dose 16.0 µg/ml
[7] = target: T1, Multidrug efflux pump subunit AcrB (Escherichia coli (strain K12)); assay: Inhibition of AcrB in Escherichia coli BW25113 assessed as potentiation of erythromycin induced antibacterial activity by measuring erythromycin MIC at 16 ug/ml measured after 18 hrs by checkerboard titration method (reference value: 64 ug/ml); conditions: dose 16.0 µg/ml
[8] = target: T1, Multidrug efflux pump subunit AcrB (Escherichia coli (strain K12)); assay: Inhibition of AcrB in Escherichia coli BW25113 assessed as potentiation of levofloxacin induced antibacterial activity by measuring levofloxacin MIC at 64 ug/ml measured after 18 hrs by checkerboard titration method (reference value: 0.06 ug/ml); conditions: dose 64.0 µg/ml
[9] = target: T1, Multidrug efflux pump subunit AcrB (Escherichia coli (strain K12)); assay: Inhibition of AcrB in Escherichia coli BW25113 assessed as potentiation of levofloxacin induced antibacterial activity by measuring levofloxacin MIC at 128 ug/ml measured after 18 hrs by checkerboard titration method (reference value: 0.06 ug/ml); conditions: dose 128.0 µg/ml
Cell membrane = assay: Induction of outer membrane permeabilization in wild type Escherichia coli BW25113 assessed as increase in nitrocefin hydrolysis at 128 ug/ml by spectrophotometry analysis; conditions: dose 128 µg/ml
Procedure, shortened: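 Outer-membrane permeability: intact E. coli treated with 10 µM CCCP to block nitrocefin efflux, then exposed to compound. Nitrocefin hydrolysis by periplasmic β-lactamase followed as increasing absorbance at 490 nm over time. Polymyxin B as permeabilizer control, untreated cells as baseline. Duplicate experiments on different days.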

[10] = target: T1, Multidrug efflux pump subunit AcrB (Escherichia coli (strain K12)); assay: Inhibition of AcrB in Escherichia coli BW25113 assessed as potentiation of tetraphenylphosphonium induced antibacterial activity by measuring tetraphenylphosphonium MIC at 128 ug/ml measured after 18 hrs by checkerboard titration method (reference value: 1024 ug/ml); conditions: dose 128.0 µg/ml
[11] = target: T1, Multidrug efflux pump subunit AcrB (Escherichia coli (strain K12)); assay: Inhibition of AcrB in Escherichia coli BW25113 assessed as potentiation of erythromycin induced antibacterial activity by measuring erythromycin MIC at 128 ug/ml measured after 18 hrs by checkerboard titration method (reference value: 64 ug/ml); conditions: dose 128.0 µg/ml
[12] = target: T1, Multidrug efflux pump subunit AcrB (Escherichia coli (strain K12)); assay: Inhibition of AcrB in Escherichia coli BW25113 assessed as potentiation of rifampicin induced antibacterial activity by measuring rifampicin MIC at 32 ug/ml measured after 18 hrs by checkerboard titration method (reference value: 16 ug/ml); conditions: dose 32.0 µg/ml
[13] = target: T1, Multidrug efflux pump subunit AcrB (Escherichia coli (strain K12)); assay: Inhibition of AcrB in Escherichia coli BW25113 assessed as potentiation of levofloxacin induced antibacterial activity by measuring levofloxacin MIC at 16 ug/ml measured after 18 hrs by checkerboard titration method (reference value: 0.06 ug/ml); conditions: dose 16.0 µg/ml
[14] = target: T1, Multidrug efflux pump subunit AcrB (Escherichia coli (strain K12)); assay: Inhibition of AcrB in Escherichia coli BW25113 assessed as potentiation of rifampicin induced antibacterial activity by measuring rifampicin MIC at 16 ug/ml measured after 18 hrs by checkerboard titration method (reference value: 16 ug/ml); conditions: dose 16.0 µg/ml
[15] = target: T1, Multidrug efflux pump subunit AcrB (Escherichia coli (strain K12)); assay: Inhibition of AcrB in Escherichia coli BW25113 assessed as potentiation of chloramphenicol induced antibacterial activity by measuring chloramphenicol MIC at 128 ug/ml measured after 18 hrs by checkerboard titration method (reference value: 8 ug/ml); conditions: dose 128.0 µg/ml

Structure (SMILES)	MIC [1] [µg/mL]	MIC [2] [µg/mL]	MIC [3] [µg/mL]	MIC [4] [µg/mL]	MIC [5] [µg/mL]	MIC [6] [µg/mL]	MIC [7] [µg/mL]	MIC [8] [µg/mL]	MIC [9] [µg/mL]	Activity (Cell membrane)	MIC [10] [µg/mL]	MIC [11] [µg/mL]	MIC [12] [µg/mL]	MIC [13] [µg/mL]	MIC [14] [µg/mL]	MIC [15] [µg/mL]
O=C(NCCc1ccc(O)c(O)c1)c1cc(O)c(O)c(O)c1	512	32	16	4	512	1020	32	0.03	0.03	Non-Toxic	256	16	16	0.06	16	2
Nc1ccc(C(=O)NCCc2ccc(O)c(O)c2)cc1	1020	32	16	4	1020	1020	64	0.06	0.06	Non-Toxic	512	16	16	0.06	16	2
Oc1ccc(CCCCCCCc2ccc(O)c(O)c2)cc1O	512	64	16	8	512	1020	64	0.06	0.06	Non-Toxic	512	64	16	0.06	16	8
Oc1ccc(CCCCc2ccc(Br)cc2)cc1O	1020	64	16	8	512	1020	64	0.06	0.06	Toxic	512	64	16	0.06	16	8
Nc1cc(N)cc(C(=O)NCCc2ccc(O)c(O)c2)c1	512	32	16	8	512	512	64	0.06	0.06	Non-Toxic	512	32	16	0.06	16	8
Oc1ccc(CCCCc2ccc(Cl)cc2)cc1O	1020	64	16	16	512	1020	64	0.06	0.06	Toxic	512	64	16	0.06	16	16
Oc1ccc(CCCCc2ccccc2O)cc1O	512	64	16	8	512	512	64	0.06	0.06	Non-Toxic	512	64	16	0.06	16	4
Nc1ccccc1C(=O)NCCc1ccc(O)c(O)c1	1020	64	16	8	1020	1020	64	0.06	0.06	Non-Toxic	512	32	16	0.06	16	4
Oc1ccc(CCCCCc2ccc(O)c(O)c2)cc1O	1020	64	16	8	1020	1020	64	0.06	0.06	Non-Toxic	512	64	16	0.06	16	8
Oc1ccc(CCCCc2cc3cccc4ccc5cccc2c5c43)cc1O	512	64	16	8	512	512	64	0.06	0.06	Non-Toxic	256	32	16	0.06	16	4

— ChEMBL document CHEMBL4680134, “Structural optimization of natural product nordihydroguaretic acid to discover novel analogues as AcrB inhibitors” (Eur J Med Chem, 2020)
